Results reported in ChEMBL document CHEMBL4177684, “Design, synthesis, and biological evaluation of hydantoin bridged analogues of combretastatin A-4 as potential anticancer agents” (Bioorg Med Chem, 2017).

Legend:
[1] = tested on: HeLa; assay: Antiproliferative activity against human HeLa cells by MTT assay; format: functional, cell-based
How it was run: (§1)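 Growth inhibition rate calculated per compound. IC₅₀ derived by curve fitting.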

[2] = tested on: MDA-MB-231; assay: Antiproliferative activity against human MDA-MB-231 cells by MTT assay; format: functional, cell-based; how it was run: as §1
[3] = tested on: HCT-116; assay: Antiproliferative activity against human HCT116 cells by MTT assay; format: functional, cell-based; how it was run: as §1
[4] = tested on: A2780; assay: Antiproliferative activity against human A2780 cells by MTT assay; format: functional, cell-based; how it was run: as §1
[5] = Cytotoxicity against HOSEC at 10 uM by MTT assay relative to control; conditions: human
[6] = Cytotoxicity against HOSEC at 50 uM by MTT assay relative to control; conditions: human

Structure (SMILES) | IC50 [1] [nM] | IC50 [2] [nM] | IC50 [3] [nM] | IC50 [4] [nM] | Activity [5] [%] | Activity [6] [%]
COc1ccc(N2C(=O)N(C)C(=O)[C@H]2c2cc(OC)c(OC)c(OC)c2)cc1N | 81 | 125 | 157 | 97 | – | –
COc1ccc(C2C(=O)NC(=O)N2c2cc(OC)c(OC)c(OC)c2)cc1 (stereo unspecified) | > 50000 | – | – | > 50000 | – | –
COc1cc(C2C(=O)NC(=O)N2c2cnc3ccccc3c2)cc(OC)c1OC (stereo unspecified) | > 50000 | – | – | > 50000 | – | –
COc1ccc(N2C(=O)NC(=O)C2c2cc(OC)c(OC)c(OC)c2)cc1F (stereo unspecified) | 771 | 727 | 630 | 745 | – | –
COc1ccc(N2C(=O)NC(=O)C2c2cc(OC)c(OC)c(OC)c2)cc1[N+](=O)[O-] (stereo unspecified) | 4740 | – | – | 9700 | – | –
COc1ccc(N2C(=O)NC(=O)C2c2cc(OC)c(OC)c(OC)c2)cc1 (stereo unspecified) | 2820 | – | – | 2140 | – | –
COc1ccc(N2C(=O)NC(=O)C2c2cc(OC)c(OC)c(OC)c2)cc1N (stereo unspecified) | 584 | 311 | 232 | 283 | – | –
COc1ccc(N2C(=O)N(C)C(=O)[C@@H]2c2cc(OC)c(OC)c(OC)c2)cc1N | 399 | 582 | 355 | 305 | – | –
COc1ccc(N2C(=O)NC(=O)C2c2cc(OC)c(OC)c(OC)c2)cn1 (stereo unspecified) | > 50000 | – | – | > 50000 | – | –
CC(=O)O[C@H]1C(=O)[C@@]2(C)[C@H]([C@H](OC(=O)c3ccccc3)[C@]3(O)C[C@H](OC(=O)[C@H](O)[C@@H](NC(=O)c4ccccc4)c4ccccc4)C(C)=C1C3(C)C)[C@]1(OC(C)=O)CO[C@@H]1C[C@@H]2O [PACLITAXEL] | – | – | – | – | 51 | 94
COc1cc(C2C(=O)NC(=O)N2c2ccc3c(ccn3S(=O)(=O)c3ccc(C)cc3)c2)cc(OC)c1OC (stereo unspecified) | > 50000 | – | – | > 50000 | – | –
COc1ccc(N2C(=O)NC(=O)C2c2cc(OC)c(OC)c(OC)c2)cc1O (stereo unspecified) | 665 | 768 | 945 | 815 | – | –
COc1cc(C2C(=O)NC(=O)N2c2ccc(C)c(N)c2)cc(OC)c1OC (stereo unspecified) | 933 | 1170 | 988 | 1050 | – | –
COc1cc(C2C(=O)NC(=O)N2c2ccc(C)c([N+](=O)[O-])c2)cc(OC)c1OC (stereo unspecified) | 5450 | – | – | 2890 | – | –
COc1ccc(N2C(=O)N(C)C(=O)C2c2cc(OC)c(OC)c(OC)c2)cc1O (stereo unspecified) | 429 | 301 | 386 | 353 | – | –
COc1cc(C2C(=O)NC(=O)N2c2ccc3[nH]ccc3c2)cc(OC)c1OC (stereo unspecified) | > 50000 | – | – | 8410 | – | –
